{
  "source": "ChEMBL document CHEMBL4613248",
  "about": "“Twelfth-Position Deuteration of Nevirapine Reduces 12-Hydroxy-Nevirapine Formation and Nevirapine-Induced Hepatocyte Death” (J Med Chem, 2020)",
  "key": {"[1]": {"system": "Cytochrome P450", "assay": "Drug metabolism in human primary hepatocytes assessed as Cytochrome P450-mediated formation of 3-OHNVP at 10 uM incubated for 24 to 48 hrs by uHPLC-MS analysis", "format": "ADME, cell-based", "procedure,_shortened": "(§1)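 Cryoplateable pooled human hepatocytes (10 mixed-sex donors per pool, three lots), adhered overnight, then 10 μM substrate or vehicle (0.1% DMSO) for 24 or 48 h in InVitroGRO CP medium. Medium extracted with 50% acetonitrile, dried, reconstituted in methanol; uHPLC-Orbitrap MS/MS for monooxygenated metabolites, high-resolution MS for O-glucuronide.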"}, "[2]": {"system": "Cytochrome P450", "assay": "Drug metabolism in human primary hepatocytes assessed as Cytochrome P450-mediated formation of 2-OHNVP at 10 uM incubated for 24 to 48 hrs by uHPLC-MS analysis", "format": "ADME, cell-based", "procedure,_shortened": "as §1"}, "[3]": {"target": "T1, Cytochrome P450 1A1 (Homo sapiens, UniProt P04798)", "T1 sequence (P04798 whole entry)": "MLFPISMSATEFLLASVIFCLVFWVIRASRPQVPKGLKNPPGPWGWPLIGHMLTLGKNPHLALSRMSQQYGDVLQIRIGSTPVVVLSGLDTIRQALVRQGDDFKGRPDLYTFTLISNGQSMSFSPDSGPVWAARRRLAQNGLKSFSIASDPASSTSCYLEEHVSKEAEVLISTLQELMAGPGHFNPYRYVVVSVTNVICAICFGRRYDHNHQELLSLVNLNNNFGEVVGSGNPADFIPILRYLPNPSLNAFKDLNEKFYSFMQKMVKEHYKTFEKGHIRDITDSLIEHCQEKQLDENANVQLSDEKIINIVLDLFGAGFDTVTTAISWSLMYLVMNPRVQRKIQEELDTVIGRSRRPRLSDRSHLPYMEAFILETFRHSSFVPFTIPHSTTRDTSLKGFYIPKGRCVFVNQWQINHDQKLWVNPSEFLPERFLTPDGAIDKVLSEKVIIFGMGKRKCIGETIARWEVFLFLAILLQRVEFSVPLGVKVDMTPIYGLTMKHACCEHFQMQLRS", "assay": "Drug metabolism assessed as human CYP1A1-mediated formation of 12-OHNVP at 10 uM pre-incubated for 30 mins followed by addition of NADPH regenerating reagents by uHPLC-MS analysis", "format": "ADME", "details": "recombinant enzyme", "procedure,_shortened": "(§2)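 Insect-cell microsomes with single cDNA-expressed human P450 (100 nM) in 0.1 M potassium phosphate; 10 μM substrate prewarmed 5 min at 37 °C with NADPH-regenerating system, reaction started by adding microsomes; 30 min at 37 °C, 0.1% DMSO. Stopped, dried, reconstituted in methanol; triple-quadrupole SRM (12-OH 283.1→223.0, 2-OH 283.1→160.9, 3-OH 283.1→241.9), peak height; three replicates, mean ± SD.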"}, "[4]": {"target": "T2, Cytochrome P450 2A6 (Homo sapiens, UniProt P11509)", "T2 sequence (P11509 whole entry)": "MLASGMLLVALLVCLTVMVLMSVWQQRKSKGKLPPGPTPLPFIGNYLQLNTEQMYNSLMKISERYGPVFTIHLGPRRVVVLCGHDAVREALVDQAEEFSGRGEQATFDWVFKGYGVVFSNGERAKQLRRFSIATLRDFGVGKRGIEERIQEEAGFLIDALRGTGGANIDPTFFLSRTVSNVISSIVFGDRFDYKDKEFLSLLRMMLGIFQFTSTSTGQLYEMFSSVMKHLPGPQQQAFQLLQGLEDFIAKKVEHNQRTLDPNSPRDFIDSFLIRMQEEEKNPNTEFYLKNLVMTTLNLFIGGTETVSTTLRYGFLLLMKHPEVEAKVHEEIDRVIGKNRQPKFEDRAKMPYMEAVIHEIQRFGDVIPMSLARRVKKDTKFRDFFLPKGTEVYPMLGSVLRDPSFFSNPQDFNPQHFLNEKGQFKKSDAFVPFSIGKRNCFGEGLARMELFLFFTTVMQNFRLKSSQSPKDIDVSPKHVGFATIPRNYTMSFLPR", "assay": "Drug metabolism assessed as human CYP2A6-mediated formation of 12-OHNVP at 10 uM pre-incubated for 30 mins followed by addition of NADPH regenerating reagents by uHPLC-MS analysis", "format": "ADME", "details": "recombinant enzyme", "procedure,_shortened": "as §2"}, "[5]": {"target": "T3, Cytochrome P450 2B6 (Homo sapiens, UniProt P20813)", "T3 sequence (P20813 whole entry)": "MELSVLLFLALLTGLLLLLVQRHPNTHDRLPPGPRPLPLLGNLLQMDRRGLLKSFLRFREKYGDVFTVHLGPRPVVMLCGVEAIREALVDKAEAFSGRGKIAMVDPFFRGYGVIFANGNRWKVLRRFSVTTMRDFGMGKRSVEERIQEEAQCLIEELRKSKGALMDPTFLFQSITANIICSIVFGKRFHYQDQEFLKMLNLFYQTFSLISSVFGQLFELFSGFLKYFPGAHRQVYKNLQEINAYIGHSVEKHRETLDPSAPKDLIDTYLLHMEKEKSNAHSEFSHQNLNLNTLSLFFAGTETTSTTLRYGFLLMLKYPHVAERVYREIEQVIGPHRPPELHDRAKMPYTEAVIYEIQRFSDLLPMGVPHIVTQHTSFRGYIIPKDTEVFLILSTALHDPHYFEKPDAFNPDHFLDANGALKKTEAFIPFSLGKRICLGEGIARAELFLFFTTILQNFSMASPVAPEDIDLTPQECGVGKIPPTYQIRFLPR", "assay": "Drug metabolism assessed as human CYP2B6-mediated formation of 12-OHNVP at 10 uM pre-incubated for 30 mins followed by addition of NADPH regenerating reagents by uHPLC-MS analysis", "format": "ADME", "details": "recombinant enzyme", "procedure,_shortened": "as §2"}, "[6]": {"system": "Hepatocyte", "assay": "Induction of change in Slc9a3r1 protein expression in C57BL/6J mouse primary hepatocytes at 400 uM incubated for 8 hrs by relative-quantitation label-free proteomics analysis relative to NVP", "format": "cell-based", "procedure,_shortened": "(§3)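 Fresh primary hepatocytes from male C57BL/6J mice aged 8–13 weeks, adhered overnight, then given fresh medium containing compound (400 μM), NVP (400 μM) or vehicle (0.2% DMSO) for 8 h. Lysate reduced (DTT) and alkylated (iodoacetamide), acetone-precipitated and digested with trypsin. Label-free Top10 nanoLC-MS with precursor ion area quantitation; unpaired t test P values, Cohen's d effect size.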"}, "[7]": {"system": "Hepatocyte", "assay": "Induction of change in Endog protein expression in C57BL/6J mouse primary hepatocytes at 400 uM incubated for 8 hrs by relative-quantitation label-free proteomics analysis relative to NVP", "format": "cell-based", "procedure,_shortened": "as §3"}, "[8]": {"system": "Hepatocyte", "assay": "Induction of change in Tf protein expression in C57BL/6J mouse primary hepatocytes at 400 uM incubated for 8 hrs by relative-quantitation label-free proteomics analysis relative to NVP", "format": "cell-based", "procedure,_shortened": "as §3"}, "[9]": {"system": "Hepatocyte", "assay": "Induction of change in Mrpl1 protein expression in C57BL/6J mouse primary hepatocytes at 400 uM incubated for 8 hrs by relative-quantitation label-free proteomics analysis relative to NVP", "format": "cell-based", "procedure,_shortened": "as §3"}, "[10]": {"system": "Hepatocyte", "assay": "Induction of change in Acot13 protein expression in C57BL/6J mouse primary hepatocytes at 400 uM incubated for 8 hrs by relative-quantitation label-free proteomics analysis relative to NVP", "format": "cell-based", "procedure,_shortened": "as §3"}},
  "data": [
    {"smiles": "[2H]C([2H])([2H])c1ccnc2c1NC(=O)c1cccnc1N2C1CC1", "values": [
      {"measurement": "Drug metabolism", "setting": "[1]", "value": "Metabolite_Detected"},
      {"measurement": "Drug metabolism", "setting": "[2]", "value": "Metabolite_Detected"},
      {"measurement": "Drug metabolism", "setting": "[3]", "value": "Metabolite_Detected"},
      {"measurement": "Drug metabolism", "setting": "[4]", "value": "Metabolite_Detected"},
      {"measurement": "Drug metabolism", "setting": "[5]", "value": "Metabolite_Detected"},
      {"measurement": "fold change (FC)", "setting": "[6]", "value": 2.5},
      {"measurement": "fold change (FC)", "setting": "[7]", "value": 2.07},
      {"measurement": "fold change (FC)", "setting": "[8]", "value": -1.52},
      {"measurement": "fold change (FC)", "setting": "[9]", "value": -1.87},
      {"measurement": "fold change (FC)", "setting": "[10]", "value": -1.97}
    ]}
  ]
}
